Hits are enriched below; roughly 1.3% of the tested compounds scored in any of these assays.
RAD54 inh = inhibitors of human RAD54 branch migration, primary screen, biochemical, fluorescence, single point. DNA repair and recombination protein RAD54-like (Homo sapiens), Q92698. RAD54 Holliday junction branch migration, FAM/BHQ fluorescence. inhibition, % at 10.4 µM. actives 0.14% (n = 360,000). AID 602329, 2012;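 active = mean normalized replicate activity at least 40 and at least half of replicates scoring 40 or more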;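 also: 0% = median of neutral control wells and 100% = median of positive control wells; inhibitors cause a drop in the FAM fluorescence signal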
CASP6 VEID inh = human caspase-6 inhibitors, primary screen, biochemical, VEID-R110 fluorescence, single point, set 2 | actives 0.53% (n = 350,000) | purified caspase-6, Z-VEID-R110 cleavage fluorescence | AID 686996, 2013 | inhibition, % at 12.5 µM | P55212;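 active = mean inhibition across replicates at least about 35%, with every replicate also reaching that limit, limit read from the data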;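 also: 0% = median of neutral control wells and 100% = no fluorescence left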
RAD52 anneal inh = RAD52 DNA annealing inhibitors, primary screen, biochemical, FRET, single point, set 2 | recombinant RAD52 DNA annealing, FRET fluorescence | inhibition, % at 18.7 µM | actives 0.46% (n = 360,000) | AID 651710, 2012;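 active = every replicate showing at least 50% inhibition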
MLL AF4-AF9 inh = inhibitors of AF4 peptide binding to AF9, primary screen, biochemical, AlphaScreen, biotin-AF4 peptide, FLAG-AF9, single point | AID 651704, 2012 | Protein AF-9 (Homo sapiens), P42568 | inhibition, % at 10 µM | actives 0.47% (n = 350,000);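 active = every replicate reaching a set inhibition limit, whatever the replicate mean, cut at about 25% in these data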;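 also: 0% = plate neutral control median and 100% = total signal loss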
Target sequence (P42568 whole entry, looked up): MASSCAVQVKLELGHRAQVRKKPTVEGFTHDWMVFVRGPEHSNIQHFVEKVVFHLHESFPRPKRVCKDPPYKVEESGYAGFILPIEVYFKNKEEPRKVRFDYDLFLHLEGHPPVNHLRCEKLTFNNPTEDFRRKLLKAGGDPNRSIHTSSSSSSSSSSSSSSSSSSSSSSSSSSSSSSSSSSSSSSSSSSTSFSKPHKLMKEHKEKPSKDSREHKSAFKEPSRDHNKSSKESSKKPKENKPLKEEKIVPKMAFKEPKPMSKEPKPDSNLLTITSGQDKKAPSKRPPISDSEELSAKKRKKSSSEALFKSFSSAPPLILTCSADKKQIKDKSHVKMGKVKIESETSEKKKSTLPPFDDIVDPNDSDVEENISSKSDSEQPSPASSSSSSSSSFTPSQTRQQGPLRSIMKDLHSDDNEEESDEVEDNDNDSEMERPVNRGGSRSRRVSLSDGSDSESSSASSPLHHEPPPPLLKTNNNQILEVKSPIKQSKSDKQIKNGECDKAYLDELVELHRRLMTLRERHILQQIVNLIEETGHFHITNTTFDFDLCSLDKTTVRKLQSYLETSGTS
S100A4 inh HTS = inhibitors of S100A4-myosin IIA peptide binding, primary screen, biochemical, fluorescence polarization, TAMRA-MyoIIA peptide; Protein S100-A4 (Homo sapiens), P26447; actives 0.14% (n = 360,000); inhibition, % at 10.7 µM;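 active = mean inhibition of at least 70% across replicates, with every replicate also reaching that level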
Target sequence (P26447 whole entry, looked up): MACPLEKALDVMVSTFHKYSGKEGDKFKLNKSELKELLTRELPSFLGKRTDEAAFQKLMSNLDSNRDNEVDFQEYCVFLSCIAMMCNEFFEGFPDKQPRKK
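Material: human S100A4 monomer with TAMRA-labelled myosin IIA peptide; buffer or medium: HEPES pH 7.2 with CaCl2, KCl, NaCl, DTT, Triton; compound dosing: one concentration per compound; schedule: 5 min incubation before reading; benchmarks: neutral control DMSO, positive control TFP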
XiGFP reactiv = activators of inactive X chromosome reactivation, primary screen, imaging, XiGFP fibroblasts, GFP high-content imaging, set 2; XiGFP mouse fibroblasts, % GFP-positive cells imaging, 3 d; cells co-treated with 5-aza-dC sensitizer; scaled so ellipticine positive control = 100%; activation, % at 7.58 µM; actives 0.055% (n = 360,000);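 active = mean normalized replicate activation at least 10% and every replicate at or above 10%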;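 also: 0% = median of on-plate neutral control wells and 100% = ellipticine 6 µM median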
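System: 68-5-11 XiGFP fibroblast line | Buffer or medium: DMEM containing 5-aza-dC | Compound: Single point | Times: Compounds 3 days, fix/stain 15 min at room temperature | Benchmarks: Positive control ellipticine, 6 µM final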
Numbers without * were called inactive; i = inactive; / = no result given.

SMILES	RAD54 inh	CASP6 VEID inh	RAD52 anneal inh	MLL AF4-AF9 inh	S100A4 inh HTS	XiGFP reactiv
CN1/C(=C/C=C(C#N)C#N)C(C)(C)c2ccccc21	-24.3	-14.2	i	-2.2	-12.7	25.4*
Cc1cccn2c(=O)c3cc(C(=O)NCCN4CCOCC4)c(=N)n(CCc4ccccc4)c3nc12	42.7	/	/	/	/	/
COCOc1cc(O)c2c(=O)c(OCOC)c(-c3ccc(OCOC)c(OCOC)c3)oc2c1	-1.3	50.8*	5.2	16.1	4.9	/
CCCNC(=O)[C@@H]1[C@@H](CO)[C@@H]2Cn3c(cccc3=O)[C@@H]2N1C(=O)C1CCC1	0.7	-3.1	-17.7	0.8	105.8*	0.0
COCCNC(=O)C[C@@H]1CC[C@@H]2[C@H](COC[C@H](O)CN2Cc2cccc(-c3ccncc3)c2)O1	8.3	1.7	4.0	-10.1	-7.4	0.5
CC(=O)N1CCN(C(C)=O)c2ccccc21	2.8	1.0	4.4	36.3*	0.8	0.3
C[C@@H]1CN([C@H](C)CO)C(=O)c2cc(NC(=O)Nc3ccc(C(F)(F)F)cc3)ccc2O[C@@H]1CN(C)C(=O)Nc1ccc(C(F)(F)F)cc1	5.9	-2.3	19.5	1.2	105.8*	0.1
C[C@H]1CCCCO[C@H](CN(C)S(=O)(=O)c2ccc(Cl)cc2)[C@@H](C)CN([C@@H](C)CO)C(=O)c2cc(NS(=O)(=O)c3ccc(F)cc3)ccc2O1	-7.2	1.7	22.0	-2.2	-50.7	0.0
Cc1ccc(C)c(NC(=O)CN(C)C(=O)c2ccccc2OCc2c(C)noc2C)c1	1.3	-0.4	-17.2	-0.1	-2.7	0.3
O=C([C@H]1[C@H](CO)[C@H]2Cn3c(cccc3=O)[C@H]2N1Cc1ccccn1)N1CCC(Cc2ccccc2)CC1	/	40.8*	-15.0	-0.6	0.0	0.8
O=C(/C=C/c1cccs1)N1CCN(c2ccc(O)cc2)CC1	/	61.9*	1.6	-2.2	1.5	0.0
NC(N)=NN=C1c2ccccc2-c2ccccc21	81.6*	-4.1	42.9	13.2	-5.3	0.1
Oc1ccc(Br)cc1C=Nc1ccc(Cl)cc1	/	-3.8	-6.5	-2.2	-25.6	0.1
Cc1cccn2c(=O)c3cc(C(=O)NC4CCCC4)c(=N)n(CCc4ccccc4)c3nc12	-8.9	-1.0	-340.7	-4.5	-0.4	0.0
COc1ccc(/C=C2/C(=N)N3N=C(CC(=O)N4CCCC4)SC3=NC2=O)cc1OC	-13.1	-1.0	-17.6	-0.9	-2.5	0.0
CO[C@H]1CN(C)C(=O)c2ccc(NC(=O)C3CC3)cc2OC[C@H](C)N(CCC(F)(F)F)C[C@@H]1C	/	5.6	-1.3	2.3	4.2	-0.1
Cc1cc(C)cc(C(=O)OCC(=O)NCc2ccco2)c1	3.9	51.1*	-10.6	1.7	-0.4	0.1
CC(C)N1CCc2c(sc(NC(=O)CCc3ccccc3)c2C(N)=O)C1	/	-0.2	5.8	-14.7	-5.4	1.0
CCc1noc(C)c1C(=O)N1CCCSC1=Nc1ccccc1	8.3	2.8	3.1	-7.7	-7.4	0.4
C[C@H]1CN([C@@H](C)CO)C(=O)c2cc(NC(=O)CCC(F)(F)F)ccc2O[C@@H]1CN(C)S(=O)(=O)c1cccs1	1.1	2.8	6.0	-3.0	-16.7	0.2
COc1ccc(NC(=S)N(CCN2CCOCC2)Cc2cc3cc4c(cc3[nH]c2=O)OCCO4)cc1	-4.2	38.2*	-45.4	4.8	1.1	0.6
CN(C)c1ccc(N=C/C=C2\N(C)c3ccccc3C2(C)C)cc1	9.0	/	/	/	/	/
O=C(c1cnccn1)N1CC[C@@H]2[C@@H](CO)Nc3ccc(-c4ccccc4)cc3[C@@H]21	-4.0	-0.7	-13.3	0.2	-4.6	0.0
CC(C)NC(=O)N(C)C[C@@H]1OCCCC[C@H](C)Oc2ccc(NS(=O)(=O)c3ccc(Cl)cc3)cc2C(=O)N([C@@H](C)CO)C[C@H]1C	-4.8	-0.7	11.8	-2.2	-19.7	-0.1
COc1ccc(C#Cc2ccc([C@H]3[C@@H](CO)N4CCCCN(C)C[C@H]34)cc2)cc1	11.5	-0.1	79.9*	-13.7	-0.2	0.1
SMILES	RAD54 inh	CASP6 VEID inh	RAD52 anneal inh	MLL AF4-AF9 inh	S100A4 inh HTS	XiGFP reactiv
O=C(c1ccc(N2C(=O)CCC2=O)cc1)N1CCCSC1=Nc1ccccc1	-8.6	1.7	-7.3	-2.8	84.1*	0.4
O=C1OC(c2ccccc2)=N/C1=C\C=C\c1ccco1	/	55.7*	-30.8	0.1	-5.8	0.1
O=C(O)c1cccc(S(=O)(=O)Nc2ccccc2Cc2ccccc2)c1	2.1	2.8	-4.6	43.8*	-1.9	0.0
Oc1cc2c(cc1C(c1ccc(Cl)c(Cl)c1)N1CCCC1)OCO2 (stereo not given)	/	0.7	-5.9	26.7*	-9.5	0.0
C[C@H]1CN([C@@H](C)CO)C(=O)c2cccc(NS(=O)(=O)c3ccccc3)c2O[C@H]1CN(C)S(=O)(=O)c1cn(C)cn1	13.2	0.7	16.9	-15.7	2.4	-0.1
CC(=O)N1c2ccc(S(=O)(=O)N(C)CC(=O)NCc3ccc(C)cc3)cc2CC1C (stereo not given)	2.8	71.6*	-14.7	1.7	0.5	0.0
CCOc1cc(N2CCOCC2)c(OCC)cc1NC(=O)c1ccccc1C	/	-0.3	-36.2	7.1	-0.3	-0.1
Cc1cccc(C)c1NS(=O)(=O)c1ccc(-c2ccc(=O)[nH]n2)o1	5.7	40.6*	5.2	1.4	-3.6	0.1
C[C@H](CO)N1C[C@H](C)[C@H](CN(C)CC2CC2)Oc2cc(C#Cc3ccc(F)cc3)ccc2S1(=O)=O	2.3	-3.7	23.1	3.0	5.1	-0.2
C[C@@H]1CCCCO[C@H](CN(C)Cc2ccc(C(F)(F)F)cc2)[C@H](C)CN([C@H](C)CO)C(=O)c2cc(N(C)C)ccc2O1	1.9	2.5	-2.7	34.9*	17.4	-1.1
C/C=C/c1ccc([C@@H]2[C@H]3CN(C(=O)CN(C)C)CCCCN3[C@H]2CO)cc1	/	/	/	/	/	0.2
